# Test results taken from the M2OR odorant receptor database.
# Columns and labels:
# Settings in all cases: stereoisomer not certain
# [1] = molecular target: T1, OR52A5 (Homo sapiens) (UniProt Q9H2C5)
# T1 sequence (whole entry): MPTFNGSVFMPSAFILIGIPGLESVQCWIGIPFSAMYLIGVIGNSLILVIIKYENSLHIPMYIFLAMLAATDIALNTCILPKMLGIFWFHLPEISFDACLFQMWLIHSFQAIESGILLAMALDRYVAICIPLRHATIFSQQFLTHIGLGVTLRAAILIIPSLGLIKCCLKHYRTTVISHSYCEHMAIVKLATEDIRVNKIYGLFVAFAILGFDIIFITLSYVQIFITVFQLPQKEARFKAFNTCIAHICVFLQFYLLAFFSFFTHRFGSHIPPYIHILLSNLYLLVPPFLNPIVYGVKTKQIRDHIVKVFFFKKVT
# Summary of the method: (§1)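 Whether a receptor–molecule pair is responsive (active) rests on the original authors' judgment that its measured signal was statistically different from baseline. Pairs without that judgment are non-responsive (inactive). Sources used varied assay methods, commonly transient luciferase assays in mammalian cell lines.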
# [2] = molecular target: T2, OR52B2 (Homo sapiens) (UniProt Q96RD2)
# T2 sequence (whole entry): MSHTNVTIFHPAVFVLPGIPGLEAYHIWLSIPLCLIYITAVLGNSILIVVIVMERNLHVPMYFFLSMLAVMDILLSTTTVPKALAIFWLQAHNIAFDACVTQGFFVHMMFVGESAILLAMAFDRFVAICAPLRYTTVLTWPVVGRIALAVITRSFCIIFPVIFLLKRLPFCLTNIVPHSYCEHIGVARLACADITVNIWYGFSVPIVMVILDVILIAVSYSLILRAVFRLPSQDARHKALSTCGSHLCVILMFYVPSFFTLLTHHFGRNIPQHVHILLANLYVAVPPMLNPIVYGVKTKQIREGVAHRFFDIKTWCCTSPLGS
# Summary of the method: as §1
# [3] = molecular target: T3, OR52B4 (Homo sapiens) (UniProt Q8NGK2)
# T3 sequence (whole entry): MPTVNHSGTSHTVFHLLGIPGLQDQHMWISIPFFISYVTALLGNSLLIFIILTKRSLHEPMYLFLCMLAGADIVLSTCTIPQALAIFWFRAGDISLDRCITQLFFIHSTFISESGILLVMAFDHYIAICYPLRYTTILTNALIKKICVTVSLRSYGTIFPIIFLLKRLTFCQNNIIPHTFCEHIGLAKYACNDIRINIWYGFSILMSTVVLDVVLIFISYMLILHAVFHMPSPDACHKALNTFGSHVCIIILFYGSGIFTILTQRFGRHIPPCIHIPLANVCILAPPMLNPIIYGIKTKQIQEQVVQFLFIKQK
# Summary of the method: as §1
# [4] = molecular target: T4, OR52B6 (Homo sapiens) (UniProt Q8NGF0)
# T4 sequence (whole entry): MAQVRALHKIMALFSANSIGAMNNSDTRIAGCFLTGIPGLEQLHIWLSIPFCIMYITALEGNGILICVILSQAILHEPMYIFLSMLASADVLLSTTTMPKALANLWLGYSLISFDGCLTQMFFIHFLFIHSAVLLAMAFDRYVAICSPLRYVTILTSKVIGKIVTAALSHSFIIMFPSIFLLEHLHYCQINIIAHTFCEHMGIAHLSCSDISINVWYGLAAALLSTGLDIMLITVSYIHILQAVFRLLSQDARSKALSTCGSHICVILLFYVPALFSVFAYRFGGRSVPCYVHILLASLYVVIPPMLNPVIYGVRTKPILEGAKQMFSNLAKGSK
# Summary of the method: as §1
# [5] = molecular target: T5, OR52D1 (Homo sapiens) (UniProt Q9H346)
# T5 sequence (whole entry): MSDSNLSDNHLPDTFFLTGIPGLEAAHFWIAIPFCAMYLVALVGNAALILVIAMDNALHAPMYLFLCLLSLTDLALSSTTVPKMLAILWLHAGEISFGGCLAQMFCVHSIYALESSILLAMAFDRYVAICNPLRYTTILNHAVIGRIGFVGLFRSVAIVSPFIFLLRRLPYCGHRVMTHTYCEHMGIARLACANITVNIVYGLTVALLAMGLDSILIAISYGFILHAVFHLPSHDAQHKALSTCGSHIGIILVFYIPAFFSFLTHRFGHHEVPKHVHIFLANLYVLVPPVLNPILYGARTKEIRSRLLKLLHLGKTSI
# Summary of the method: as §1
# [6] = molecular target: OR52E1 (Homo sapiens) (UniProt Q8NGJ3)
# Chain of OR52E1 (Homo sapiens) (Q8NGJ3 whole entry): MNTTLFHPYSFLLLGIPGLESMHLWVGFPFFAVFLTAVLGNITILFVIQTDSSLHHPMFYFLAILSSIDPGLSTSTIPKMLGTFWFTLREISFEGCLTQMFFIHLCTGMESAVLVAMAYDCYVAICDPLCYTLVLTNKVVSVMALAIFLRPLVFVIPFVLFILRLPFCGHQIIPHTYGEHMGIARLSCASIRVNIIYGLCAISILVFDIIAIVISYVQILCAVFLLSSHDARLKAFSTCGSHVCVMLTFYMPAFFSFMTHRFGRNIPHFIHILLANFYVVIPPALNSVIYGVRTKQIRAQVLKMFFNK
# Summary of the method: as §1
# [7] = molecular target: OR52E2 (Homo sapiens) (UniProt Q8NGJ4)
# Chain of OR52E2 (Homo sapiens) (Q8NGJ4 whole entry): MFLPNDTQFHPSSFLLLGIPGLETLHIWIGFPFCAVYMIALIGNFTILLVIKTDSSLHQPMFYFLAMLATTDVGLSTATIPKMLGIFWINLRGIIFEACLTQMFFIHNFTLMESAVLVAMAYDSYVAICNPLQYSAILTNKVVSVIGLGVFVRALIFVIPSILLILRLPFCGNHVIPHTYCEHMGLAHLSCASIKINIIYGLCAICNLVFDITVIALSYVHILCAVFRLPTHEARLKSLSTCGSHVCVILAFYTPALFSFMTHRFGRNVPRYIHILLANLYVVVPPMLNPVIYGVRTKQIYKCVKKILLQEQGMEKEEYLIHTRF
# Summary of the method: as §1
# [8] = molecular target: OR52E4 (Homo sapiens) (UniProt Q8NGH9)
# Chain of OR52E4 (Homo sapiens) (Q8NGH9 whole entry): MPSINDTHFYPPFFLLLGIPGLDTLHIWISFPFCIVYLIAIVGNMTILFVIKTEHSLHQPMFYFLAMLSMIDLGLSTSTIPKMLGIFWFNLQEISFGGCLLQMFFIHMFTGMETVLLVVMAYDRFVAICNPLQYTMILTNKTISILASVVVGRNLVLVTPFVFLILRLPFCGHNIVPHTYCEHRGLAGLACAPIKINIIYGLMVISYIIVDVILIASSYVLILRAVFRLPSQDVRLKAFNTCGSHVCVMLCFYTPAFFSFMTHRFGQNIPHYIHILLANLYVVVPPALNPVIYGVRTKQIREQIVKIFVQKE
# Summary of the method: as §1
# [9] = molecular target: OR52E6 (Homo sapiens) (UniProt Q96RD3)
# Chain of OR52E6 (Homo sapiens) (Q96RD3 whole entry): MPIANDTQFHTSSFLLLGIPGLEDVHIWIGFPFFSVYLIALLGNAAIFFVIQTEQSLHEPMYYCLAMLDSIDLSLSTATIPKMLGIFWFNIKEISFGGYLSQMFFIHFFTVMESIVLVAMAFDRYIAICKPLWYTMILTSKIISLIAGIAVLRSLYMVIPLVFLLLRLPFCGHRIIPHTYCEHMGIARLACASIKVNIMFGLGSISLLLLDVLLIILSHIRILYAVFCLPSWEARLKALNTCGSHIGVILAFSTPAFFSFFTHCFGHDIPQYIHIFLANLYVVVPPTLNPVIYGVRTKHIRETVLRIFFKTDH
# Summary of the method: as §1
# [10] = molecular target: T6, OR52I1 (Homo sapiens) (UniProt Q8NGK6)
# T6 sequence (whole entry): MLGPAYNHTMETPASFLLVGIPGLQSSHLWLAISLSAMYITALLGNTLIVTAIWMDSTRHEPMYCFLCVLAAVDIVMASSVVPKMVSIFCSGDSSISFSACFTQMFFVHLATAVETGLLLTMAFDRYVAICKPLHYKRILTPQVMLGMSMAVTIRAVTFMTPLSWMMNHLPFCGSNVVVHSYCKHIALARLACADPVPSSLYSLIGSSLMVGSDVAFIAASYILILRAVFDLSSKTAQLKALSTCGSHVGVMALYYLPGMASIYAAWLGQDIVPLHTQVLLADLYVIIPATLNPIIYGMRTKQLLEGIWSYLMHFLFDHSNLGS
# Summary of the method: as §1
# [11] = molecular target: T7, OR52I2 (Homo sapiens) (UniProt Q8NH67)
# T7 sequence (whole entry): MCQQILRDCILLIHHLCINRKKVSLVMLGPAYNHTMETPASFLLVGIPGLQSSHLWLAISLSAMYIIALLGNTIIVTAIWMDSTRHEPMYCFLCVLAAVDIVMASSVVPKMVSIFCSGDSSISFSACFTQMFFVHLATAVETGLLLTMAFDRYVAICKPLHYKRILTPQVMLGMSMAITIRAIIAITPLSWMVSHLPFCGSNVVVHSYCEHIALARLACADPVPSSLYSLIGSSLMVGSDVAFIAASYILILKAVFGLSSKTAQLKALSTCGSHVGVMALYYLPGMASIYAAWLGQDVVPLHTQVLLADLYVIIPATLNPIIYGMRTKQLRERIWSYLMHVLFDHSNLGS
# Summary of the method: as §1
# [12] = molecular target: OR52J3 (Homo sapiens) (UniProt Q8NH60)
# Chain of OR52J3 (Homo sapiens) (Q8NH60 whole entry): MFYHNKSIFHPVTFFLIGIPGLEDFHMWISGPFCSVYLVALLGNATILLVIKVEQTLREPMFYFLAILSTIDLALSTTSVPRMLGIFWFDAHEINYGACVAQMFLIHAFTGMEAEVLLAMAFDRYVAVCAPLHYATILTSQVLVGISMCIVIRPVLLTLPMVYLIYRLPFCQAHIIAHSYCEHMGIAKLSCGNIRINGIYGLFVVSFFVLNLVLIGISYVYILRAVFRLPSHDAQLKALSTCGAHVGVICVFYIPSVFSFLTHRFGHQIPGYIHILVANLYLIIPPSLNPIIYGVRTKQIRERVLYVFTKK
# Summary of the method: as §1
# [13] = molecular target: T8, OR52K1 (Homo sapiens) (UniProt Q8NGK4)
# T8 sequence (whole entry): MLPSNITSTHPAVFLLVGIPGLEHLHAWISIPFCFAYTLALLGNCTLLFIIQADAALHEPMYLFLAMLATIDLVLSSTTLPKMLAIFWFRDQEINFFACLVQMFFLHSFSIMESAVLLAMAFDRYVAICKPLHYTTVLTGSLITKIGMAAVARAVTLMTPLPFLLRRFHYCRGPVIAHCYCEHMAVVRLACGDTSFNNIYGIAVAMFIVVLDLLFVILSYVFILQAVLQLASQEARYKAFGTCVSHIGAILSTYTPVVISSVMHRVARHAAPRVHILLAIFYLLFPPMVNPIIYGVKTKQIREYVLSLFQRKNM
# Summary of the method: as §1
# [14] = molecular target: T9, OR52K2 (Homo sapiens) (UniProt Q8NGK3)
# T9 sequence (whole entry): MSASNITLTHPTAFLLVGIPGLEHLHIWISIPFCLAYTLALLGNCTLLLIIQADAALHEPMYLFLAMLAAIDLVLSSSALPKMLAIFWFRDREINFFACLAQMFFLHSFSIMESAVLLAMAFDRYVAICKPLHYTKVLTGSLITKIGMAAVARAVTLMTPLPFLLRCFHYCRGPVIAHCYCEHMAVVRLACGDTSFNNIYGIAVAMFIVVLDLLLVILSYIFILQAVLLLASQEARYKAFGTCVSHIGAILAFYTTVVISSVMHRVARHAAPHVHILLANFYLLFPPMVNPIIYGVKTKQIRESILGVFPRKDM
# Summary of the method: as §1
# [15] = molecular target: T10, OR52L1 (Homo sapiens) (UniProt Q8NGH7)
# T10 sequence (whole entry): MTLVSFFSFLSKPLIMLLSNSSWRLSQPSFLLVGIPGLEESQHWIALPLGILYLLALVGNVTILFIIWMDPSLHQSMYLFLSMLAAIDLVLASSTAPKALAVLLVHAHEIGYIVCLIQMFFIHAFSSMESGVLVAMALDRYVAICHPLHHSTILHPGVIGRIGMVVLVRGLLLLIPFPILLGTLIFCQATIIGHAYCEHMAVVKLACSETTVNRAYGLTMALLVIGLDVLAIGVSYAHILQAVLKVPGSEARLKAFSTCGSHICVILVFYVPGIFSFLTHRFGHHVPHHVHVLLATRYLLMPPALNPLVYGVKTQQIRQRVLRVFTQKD
# Summary of the method: as §1
# [16] = molecular target: T11, OR52M1 (Homo sapiens) (UniProt Q8NGK5)
# T11 sequence (whole entry): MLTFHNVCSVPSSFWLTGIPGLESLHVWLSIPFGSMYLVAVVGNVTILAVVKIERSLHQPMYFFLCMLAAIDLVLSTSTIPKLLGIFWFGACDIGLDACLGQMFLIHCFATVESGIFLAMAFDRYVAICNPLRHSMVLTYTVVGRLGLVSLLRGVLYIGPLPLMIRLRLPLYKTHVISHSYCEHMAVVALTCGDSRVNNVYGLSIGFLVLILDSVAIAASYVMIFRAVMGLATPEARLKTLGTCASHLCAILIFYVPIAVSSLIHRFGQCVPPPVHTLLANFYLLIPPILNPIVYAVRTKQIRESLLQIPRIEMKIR
# Summary of the method: as §1
# [17] = molecular target: T12, OR52N1 (Homo sapiens) (UniProt Q8NH53)
# T12 sequence (whole entry): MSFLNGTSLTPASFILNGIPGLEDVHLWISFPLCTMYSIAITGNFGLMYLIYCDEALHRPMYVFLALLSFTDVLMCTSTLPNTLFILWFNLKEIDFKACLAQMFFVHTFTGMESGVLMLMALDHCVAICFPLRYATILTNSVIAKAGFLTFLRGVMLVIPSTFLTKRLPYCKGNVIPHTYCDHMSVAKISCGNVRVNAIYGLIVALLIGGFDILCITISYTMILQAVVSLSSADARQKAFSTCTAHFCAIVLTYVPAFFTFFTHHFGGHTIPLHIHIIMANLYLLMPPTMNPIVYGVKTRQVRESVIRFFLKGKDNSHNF
# Summary of the method: as §1
# [18] = molecular target: T13, OR52N2 (Homo sapiens) (UniProt Q8NGI0)
# T13 sequence (whole entry): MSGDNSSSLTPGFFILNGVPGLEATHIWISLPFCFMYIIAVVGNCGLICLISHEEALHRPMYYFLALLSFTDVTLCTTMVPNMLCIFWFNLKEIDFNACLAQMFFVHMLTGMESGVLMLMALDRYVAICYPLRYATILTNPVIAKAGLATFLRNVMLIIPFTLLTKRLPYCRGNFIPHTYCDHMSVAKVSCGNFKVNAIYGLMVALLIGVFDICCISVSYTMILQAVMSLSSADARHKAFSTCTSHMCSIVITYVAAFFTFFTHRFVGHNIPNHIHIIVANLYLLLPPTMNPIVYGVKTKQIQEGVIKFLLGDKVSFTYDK
# Summary of the method: as §1
# 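Also: active if original authors judged signal statistically different from baseline.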
smiles,measurement,setting,value
CC1=C(O)C(=O)C(C)O1 (stereo unspecified),odorant receptor agonist call,[1],inactive
same,odorant receptor agonist call,[2],inactive
same,odorant receptor agonist call,[3],inactive
same,odorant receptor agonist call,[4],inactive
same,odorant receptor agonist call,[5],inactive
same,odorant receptor agonist call,[6],inactive
same,odorant receptor agonist call,[7],inactive
same,odorant receptor agonist call,[8],inactive
same,odorant receptor agonist call,[9],inactive
same,odorant receptor agonist call,[10],inactive
same,odorant receptor agonist call,[11],inactive
same,odorant receptor agonist call,[12],inactive
same,odorant receptor agonist call,[13],inactive
same,odorant receptor agonist call,[14],inactive
same,odorant receptor agonist call,[15],inactive
same,odorant receptor agonist call,[16],inactive
same,odorant receptor agonist call,[17],inactive
same,odorant receptor agonist call,[18],inactive
CCCCCCC(C)O (stereo unspecified),odorant receptor agonist call,[5],inactive
CCCCCC(O)CC (stereo unspecified),odorant receptor agonist call,[5],inactive
CC12CCC(CC1=O)C2(C)C (stereo unspecified),odorant receptor agonist call,[5],inactive
CCCCCCCCCCCC(=O)O,odorant receptor agonist call,[5],inactive
OCc1ccccc1,odorant receptor agonist call,[5],active
CCCCCCC(=O)[O-].[H+],odorant receptor agonist call,[5],active
CSC,odorant receptor agonist call,[5],inactive
c1ccc2ncccc2c1,odorant receptor agonist call,[5],inactive
Cc1ccc(C(C)C)c(O)c1,odorant receptor agonist call,[5],inactive
CC=Cc1ccc(OC)cc1,odorant receptor agonist call,[5],active
CCCCCCCCC(=O)OC,odorant receptor agonist call,[5],inactive
CCCCCCC(=O)OC,odorant receptor agonist call,[5],active
COc1nccnc1CC(C)C,odorant receptor agonist call,[5],active
CCCCCC=O,odorant receptor agonist call,[5],inactive
CCCCCCCCCCC(C)=O,odorant receptor agonist call,[5],inactive
C=C(C)C1CC=C(C)CC1 (stereo unspecified),odorant receptor agonist call,[5],inactive
CCCCOC(=O)CCC,odorant receptor agonist call,[5],active
CCCCCCCC(C)=O,odorant receptor agonist call,[5],inactive
CCCCCCC1CCC(=O)O1 (stereo unspecified),odorant receptor agonist call,[5],inactive
CCCCCCCCCC(=O)OCC,odorant receptor agonist call,[5],inactive
CCCCCCCCCCCCO,odorant receptor agonist call,[5],inactive
CCCCCCCCC(C)=O,odorant receptor agonist call,[5],active
CCCCCC(=O)CC,odorant receptor agonist call,[5],active
c1ccc2[nH]ccc2c1,odorant receptor agonist call,[5],inactive
Cc1cnccn1,odorant receptor agonist call,[5],inactive
CCCCCCCCC(=O)OCC,odorant receptor agonist call,[5],inactive
CC(C)=CCCC(C)=CC#N,odorant receptor agonist call,[5],active
CCOC(=O)C(C)C,odorant receptor agonist call,[5],inactive
